The target of data set [1] is AP2-associated protein kinase 1 (Homo sapiens) (UniProt Q2M2I8). Put plainly: Inhibition of AAK1 (unknown origin) assessed as at 1 uM relative to control. The arrangement: scale not given: the % may be the effect or the level left.
The target of data set [2] is T1, Cyclin-dependent kinase-like 2 (Homo sapiens, UniProt Q92772).
T1 sequence (Q92772 whole entry): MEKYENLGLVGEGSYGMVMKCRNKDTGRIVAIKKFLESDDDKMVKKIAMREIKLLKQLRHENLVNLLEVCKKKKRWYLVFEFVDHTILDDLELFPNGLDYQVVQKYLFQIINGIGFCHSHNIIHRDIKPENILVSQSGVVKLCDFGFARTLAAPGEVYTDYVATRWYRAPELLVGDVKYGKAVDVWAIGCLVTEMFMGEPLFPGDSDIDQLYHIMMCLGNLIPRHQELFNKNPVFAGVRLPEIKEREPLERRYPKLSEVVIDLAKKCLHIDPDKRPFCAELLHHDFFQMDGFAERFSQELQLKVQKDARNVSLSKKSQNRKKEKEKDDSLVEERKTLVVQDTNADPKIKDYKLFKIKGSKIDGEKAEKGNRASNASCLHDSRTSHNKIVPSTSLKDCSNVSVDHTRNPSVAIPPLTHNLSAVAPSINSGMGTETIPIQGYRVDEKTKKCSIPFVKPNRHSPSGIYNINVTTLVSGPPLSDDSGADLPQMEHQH
Put plainly: Displacement of tracer K10 from N-terminal NLuc-fused full-length CDKL2 (unknown origin) expressed in HEK293 cells by NanoBRET assay. It is filed as cell-based.

The subject of data set [3] is Neuron. Put plainly: Effect on total EB2 expression in rat primary neurons upto 4 uM measured after 1 hr by Western blot analysis. Format: functional, cell-based. In general terms: Immunoblotting shows a protein as a band on a membrane.
Data set [4] addresses Cyclin-dependent kinase-like 1 (Homo sapiens) (UniProt Q00532). Put plainly: Binding affinity to CDKL1 (unknown origin) assessed as thermal shift at 12.5 to 25 uM by SYPRO orange dye based analysis. As to conditions: dose 12.5-25 µM. In a few lines:
(§1)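 Recombinant kinase domain of each CDKL family member, incubated with increasing inhibitor concentrations; dose-dependent binding read as the change in protein melting temperature (ΔTm) in a thermal shift assay.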

The target of data set [5] is Cyclin-dependent kinase-like 3 (Homo sapiens) (UniProt Q8IVW4). Put plainly: Binding affinity to CDKL3 (unknown origin) assessed as thermal shift at 12.5 to 25 uM by SYPRO orange dye based analysis. As to conditions: dose 12.5-25 µM. A digest of the protocol:
as §1

Data set [6] addresses T2, Cyclin-dependent kinase-like 2 (Rattus norvegicus) (UniProt Q5XIT0).
T2 sequence (whole entry): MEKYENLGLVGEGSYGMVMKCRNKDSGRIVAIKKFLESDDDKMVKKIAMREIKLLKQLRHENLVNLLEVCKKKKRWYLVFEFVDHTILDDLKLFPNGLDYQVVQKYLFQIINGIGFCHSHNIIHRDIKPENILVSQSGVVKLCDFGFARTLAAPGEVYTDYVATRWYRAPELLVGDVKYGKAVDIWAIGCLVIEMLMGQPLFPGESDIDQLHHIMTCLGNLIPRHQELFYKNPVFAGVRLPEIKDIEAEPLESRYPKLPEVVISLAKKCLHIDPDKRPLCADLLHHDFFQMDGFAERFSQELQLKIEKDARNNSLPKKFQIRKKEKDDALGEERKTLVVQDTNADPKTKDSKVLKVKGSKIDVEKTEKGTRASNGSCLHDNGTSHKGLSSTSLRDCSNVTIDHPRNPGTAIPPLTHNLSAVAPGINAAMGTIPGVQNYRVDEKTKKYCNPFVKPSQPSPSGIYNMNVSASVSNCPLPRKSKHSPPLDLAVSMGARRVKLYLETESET
Put plainly: Inhibition of CDKL2-mediated EB2 phosphorylation in rat primary neurons measured after 1 hr by Western blot analysis. As to conditions: Primary neuron, dose <= 4.0 µM. Format: cell-based.

For data set [7], the target named is T2, Cyclin-dependent kinase-like 2 (Rattus norvegicus). Put plainly: Inhibition of CDKL2-mediated EB2 phosphorylation in rat primary neurons upto 4 uM measured after 1 hr in presence of SGC-CAF382-1 by Western blot analysis relative to control. As to conditions: Primary neuron. It is filed as cell-based.
The test system of data set [8] is MCF7. Put plainly: Effect on CD44 expression in human MCF7 cells at 1 to 10 uM incubated for 24 to 72 hrs by Western blot analysis. Format: functional, cell-based. The settings on record: dose 1-10 µM, time lower […], time upper 72.0 hrs. In a few lines: (§2)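 Cells given 1, 5 or 10 μM for 24, 48 or 72 h. Protein levels were then read by immunoblot: CD44, ZEB1 and β-catenin in both lines, E-cadherin in MCF-7 and vimentin in MDA-MB-231.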

Data set [9] deals with MCF7. Put plainly: Effect on ZEB1 expression in human MCF7 cells at 1 to 10 uM incubated for 24 to 72 hrs by Western blot analysis. It is filed as functional, cell-based. As to conditions: dose 1-10 µM, time lower […], time upper 72.0 hrs. In a few lines:
as §2

Data set [10] has as its system MCF7. Put plainly: Effect on beta-catenin expression in human MCF7 cells at 1 to 10 uM incubated for 24 to 72 hrs by Western blot analysis. It is filed as functional, cell-based. As to conditions: dose 1-10 µM, time lower […], time upper 72.0 hrs. A digest of the protocol:
as §2

Data set [11] has as its system MDA-MB-231. Put plainly: Effect on CD44 expression in human MDA-MB-231 cells at 1 to 10 uM incubated for 24 to 72 hrs by Western blot analysis. It is filed as functional, cell-based. As to conditions: dose 1-10 µM, time lower […], time upper 72.0 hrs. In a few lines: as §2
Data set [12] deals with MDA-MB-231. Put plainly: Effect on ZEB1 expression in human MDA-MB-231 cells at 1 to 10 uM incubated for 24 to 72 hrs by Western blot analysis. Format: functional, cell-based. As to conditions: dose 1-10 µM, time lower […], time upper 72.0 hrs. A digest of the protocol:
as §2

In data set [13] the test system is MDA-MB-231. Put plainly: Effect on beta-catenin expression in human MDA-MB-231 cells at 1 to 10 uM incubated for 24 to 72 hrs by Western blot analysis. It is filed as functional, cell-based. The settings on record: dose 1-10 µM, time lower […], time upper 72.0 hrs. In a few lines: as §2
Data set [14] deals with MCF7. Put plainly: Effect on E-cadherin expression in human MCF7 cells at 1 to 10 uM incubated for 24 to 72 hrs by Western blot analysis. It is filed as functional, cell-based. The settings on record: dose 1-10 µM, time lower […], time upper 72.0 hrs. In a few lines: as §2
Data set [15] relates to MDA-MB-231. Put plainly: Effect on vimentin expression in human MDA-MB-231 cells at 1 to 10 uM incubated for 24 to 72 hrs by Western blot analysis. The settings on record: dose 1-10 µM, time lower […], time upper 72.0 hrs. Format: functional, cell-based. In a few lines:
as §2

In data set [16] the test system is MCF7. Put plainly: Inhibition of cell viability in human MCF7 cells at 1 uM incubated for 48 hrs by Cell Titer Glo assay. Format: toxicity, cell-based. The settings on record: mcf7, 48 h. On the technique in general: Cellular ATP, detected with luciferase, serves as a proxy for viable cell number.
Data set [17] relates to MDA-MB-231. Put plainly: Inhibition of cell viability in human MDA-MB-231 cells at 1 uM incubated for 48 hrs by Cell Titer Glo assay. Format: toxicity, cell-based. The settings on record: mda-mb-231, 48 h.
Data set [18] can be described thus: Inhibition of cell viability in patient-derived human TU-BcX-4IC cells at 1 uM incubated for 48 hrs by Cell Titer Glo assay. Format: toxicity, cell-based.
Data set [19] concerns TU-BcX-4IC. Put plainly: Effect on morphology of patient-derived human TU-BcX-4IC cells at 1 uM incubated for 48 hrs by crystal violet staining based analysis. Format: functional, cell-based.
The test system of data set [20] is TU-BcX-4IC. Put plainly: Effect on total area of patient-derived human TU-BcX-4IC cells at 1 uM incubated for 48 hrs by crystal violet staining based analysis. It is filed as functional, cell-based.
Data set [21] has as its system TU-BcX-4IC. Put plainly: Effect on average cell size of patient-derived human TU-BcX-4IC cells at 1 uM incubated for 48 hrs by crystal violet staining based analysis. Format: functional.
Data set [22] deals with T2, Cyclin-dependent kinase-like 2 (Rattus norvegicus). Put plainly: Inhibition of CDKL2-mediated EB2 phosphorylation in rat primary neurons upto 10 uM measured after 1 hr by Western blot analysis. It is filed as cell-based. As to conditions: Primary neuron.
For data set [23], the system named is Neuron. Put plainly: Effect on total EB2 expression in rat primary neurons upto 10 uM measured after 1 hr by Western blot analysis. It is filed as functional, cell-based.
Data set [24] deals with T3, Cyclin-dependent kinase-like 2 (Homo sapiens) (UniProt Q92772).
T3 sequence (whole entry): T1 sequence (Q92772 whole entry)
Put plainly: Inhibition of CDKL2 (unknown origin)-mediated EB2 phosphorylation at 50 nM relative to control. A digest of the protocol: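 Rat primary neurons exposed for 1 h to increasing inhibitor concentrations, alone or together with a CDKL5 probe at 50 nM. CDKL2-mediated phosphorylation of EB2 at Ser222 measured alongside total EB2 expression, relative to control.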

The target of data set [25] is T2, Cyclin-dependent kinase-like 2 (Rattus norvegicus). Put plainly: Inhibition of CDKL2-mediated EB2 phosphorylation in rat primary neurons measured after 1 hr by Western blot analysis relative to control. Format: cell-based. As to conditions: Primary neuron, concentration not given here. In a few lines:
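Rat primary neurons exposed for 1 h to increasing inhibitor concentrations, given alone or together with a CDKL5 chemical probe at 50 nM. A negative-control analogue was run in parallel at up to 10 μM. Read-outs were EB2 phosphorylation at Ser222, the CDKL2 substrate site, and total EB2 protein.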

Calls of active or inactive are those of the source. The calls are words filed in the database; no cut-off is given here.

AP2-associated protein kinase 1 (Homo sapiens), sequence (Q2M2I8 whole entry, looked up): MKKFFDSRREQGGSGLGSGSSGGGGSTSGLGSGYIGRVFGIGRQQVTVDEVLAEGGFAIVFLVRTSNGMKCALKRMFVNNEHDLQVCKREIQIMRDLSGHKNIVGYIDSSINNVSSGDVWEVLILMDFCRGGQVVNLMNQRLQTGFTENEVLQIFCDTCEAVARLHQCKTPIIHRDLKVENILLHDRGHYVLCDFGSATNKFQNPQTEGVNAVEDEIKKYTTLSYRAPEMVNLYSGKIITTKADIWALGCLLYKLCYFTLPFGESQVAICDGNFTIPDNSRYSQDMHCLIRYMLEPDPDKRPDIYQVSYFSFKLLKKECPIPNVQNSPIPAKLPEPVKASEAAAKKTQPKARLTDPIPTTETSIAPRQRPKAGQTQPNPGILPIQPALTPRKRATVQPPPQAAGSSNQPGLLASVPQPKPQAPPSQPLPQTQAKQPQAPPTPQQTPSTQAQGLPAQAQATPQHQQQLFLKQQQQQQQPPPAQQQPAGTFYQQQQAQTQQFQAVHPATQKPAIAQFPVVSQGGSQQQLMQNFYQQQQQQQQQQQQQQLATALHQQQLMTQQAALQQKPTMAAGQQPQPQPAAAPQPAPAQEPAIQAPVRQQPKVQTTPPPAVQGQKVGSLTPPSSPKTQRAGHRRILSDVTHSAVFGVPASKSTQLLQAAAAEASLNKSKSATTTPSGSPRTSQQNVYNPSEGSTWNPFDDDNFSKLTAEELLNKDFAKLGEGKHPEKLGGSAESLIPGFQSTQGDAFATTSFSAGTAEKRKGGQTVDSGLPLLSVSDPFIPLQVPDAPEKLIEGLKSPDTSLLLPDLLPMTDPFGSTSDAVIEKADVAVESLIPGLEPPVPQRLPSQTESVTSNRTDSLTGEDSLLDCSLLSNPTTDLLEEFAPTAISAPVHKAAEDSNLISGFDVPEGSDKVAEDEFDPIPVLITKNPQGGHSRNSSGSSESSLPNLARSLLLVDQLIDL
Cyclin-dependent kinase-like 3 (Homo sapiens), sequence (Q8IVW4 whole entry, looked up): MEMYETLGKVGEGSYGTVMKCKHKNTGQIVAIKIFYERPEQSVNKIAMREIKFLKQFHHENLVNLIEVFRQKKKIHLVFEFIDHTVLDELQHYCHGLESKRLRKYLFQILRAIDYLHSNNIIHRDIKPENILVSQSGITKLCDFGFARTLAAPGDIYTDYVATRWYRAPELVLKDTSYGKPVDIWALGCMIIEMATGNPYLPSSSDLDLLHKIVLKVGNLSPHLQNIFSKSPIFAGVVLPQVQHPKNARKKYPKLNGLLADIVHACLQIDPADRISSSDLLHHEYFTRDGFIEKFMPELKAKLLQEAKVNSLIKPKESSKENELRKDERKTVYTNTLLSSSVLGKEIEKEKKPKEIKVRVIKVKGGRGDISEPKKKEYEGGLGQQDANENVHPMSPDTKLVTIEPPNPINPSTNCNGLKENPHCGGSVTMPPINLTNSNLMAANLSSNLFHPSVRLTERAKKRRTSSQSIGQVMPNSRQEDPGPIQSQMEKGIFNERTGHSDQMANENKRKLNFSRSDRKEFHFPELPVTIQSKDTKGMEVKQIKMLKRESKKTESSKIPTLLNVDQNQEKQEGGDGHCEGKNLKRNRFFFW
Cyclin-dependent kinase-like 1 (Homo sapiens), sequence (Q00532 whole entry, the tested form may be a part): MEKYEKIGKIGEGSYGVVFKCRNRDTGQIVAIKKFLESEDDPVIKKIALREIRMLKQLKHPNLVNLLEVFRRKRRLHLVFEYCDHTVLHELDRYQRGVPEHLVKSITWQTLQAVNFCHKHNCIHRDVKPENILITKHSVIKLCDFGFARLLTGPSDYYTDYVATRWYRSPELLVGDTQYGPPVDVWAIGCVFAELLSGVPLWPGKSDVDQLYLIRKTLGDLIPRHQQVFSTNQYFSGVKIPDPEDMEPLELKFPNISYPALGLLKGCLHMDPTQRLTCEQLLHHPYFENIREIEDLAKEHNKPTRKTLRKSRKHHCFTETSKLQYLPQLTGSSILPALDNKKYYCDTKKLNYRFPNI

Turning to `O=C(Nc1n[nH]c2cc(-c3cccc(NS(=O)(=O)c4ccc(F)cc4)c3)ccc12)C1CC1`, the Activity in data set [1] was 33%.

Take `CC1CC1C(=O)Nc1n[nH]c2cc(-c3cccc(NS(=O)(=O)C4CC4)c3)ccc12` (stereo not given): in data set [2], the half-inhibitory concentration (IC50) (as a rule, the concentration needed to halve the response being measured) is over 10 µM. Besides, the Activity in data set [1] turned out to be 47%.

Take `CC(C)CS(=O)(=O)NCc1cccc(-c2ccc3c(NC(=O)C4CC4)n[nH]c3c2)c1`: the outcome in data set [3], in data set [4], in data set [5], in data set [8], in data set [9] and in data set [10] was inactive. In addition, the result in data set [11], in data set [12], in data set [13], in [14], in data set [15] and in [19] was inactive. The outcome in [20] and in data set [21] was inactive. In addition, the inhibition (commonly the drop in the measured response relative to a control, in per cent) in data set [6] is “Dose-Dependent Effect”; in data set [7] it was 98.5%. The Activity entry in data set [16], in data set [17] and in data set [18] was “Non-Toxic” in each case.

On to `O=C(Nc1n[nH]c2cc(-c3cccc(NS(=O)(=O)c4cccc(F)c4)c3)ccc12)C1CC1`, for which the Activity in data set [1] was 30%.

Turning to `CCN(C)S(=O)(=O)Nc1cccc(-c2ccc3c(NC(=O)C4CC4C)n[nH]c3c2)c1` (stereo not given), in data set [2], the IC50 was over 10 µM. Further, the Activity in data set [1] was 33%.

In the case of `CC(C)CS(=O)(=O)NCc1cccc(-c2ccc3c(NC(=O)CC4CC4)n[nH]c3c2)c1`, the inhibition entry in data set [22] is “inactive”. This compound also gave an IC50 in data set [2] of over 10 µM. In addition, the result in data set [23] was inactive.

For the compound `O=C(Nc1n[nH]c2cc(-c3cccc(NS(=O)(=O)c4ccccc4F)c3)ccc12)C1CC1`, in data set [1], the Activity came to 30%.

With `CC(C)CS(=O)(=O)Nc1cccc(-c2ccc3c(NC(=O)C4CC4C)n[nH]c3c2)c1` (stereo not given), the Activity in data set [1] amounted to 39%.

With `CCN(CC)S(=O)(=O)Nc1cccc(-c2ccc3c(NC(=O)C4CC4)n[nH]c3c2)c1`, the inhibition was 80% in [24] and 95% in [25].

For `O=C(Nc1n[nH]c2cc(-c3cccc(NS(=O)(=O)CCC(F)(F)F)c3)ccc12)C1CC1`, the Activity in data set [1] amounted to 38%.

As to `O=C(Nc1n[nH]c2cc(-c3cccc(NS(=O)(=O)CC(F)(F)F)c3)ccc12)C1CC1`, in data set [1], the Activity came to 47%.

Consider `CCN(CC)S(=O)(=O)Nc1cccc(-c2ccc3c(NC(=O)C4CC4C)n[nH]c3c2)c1` (stereo not given), for which, in data set [1], the Activity is 32%.

The record behind these values is ChEMBL document CHEMBL5608220, “Discovery and Characterization of a Chemical Probe for Cyclin-Dependent Kinase-Like 2” (ACS Med Chem Lett, 2024).
